Tests used:
[1] = system: Human immunodeficiency virus 1; assay: Antiviral activity against HIV1 bearing protease gene with B26 mutation infected in human MT4 cells after 5 days by MTT assay; assay type: functional, organism-based; conditions: Human immunodeficiency virus 1, MT4, 120 h
[2] = system: Human immunodeficiency virus 1; assay: Antiviral activity against HIV1 bearing protease gene with P25 mutation infected in human MT4 cells after 5 days by MTT assay; assay type: functional, organism-based; conditions: Human immunodeficiency virus 1, MT4, 120 h
[3] = system: Human immunodeficiency virus 1; assay: Antiviral activity against HIV1 bearing protease gene with A17 mutation infected in human MT4 cells after 5 days by MTT assay; assay type: functional, organism-based; conditions: Human immunodeficiency virus 1, MT4, 120 h
Outline: (§1)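 HIV-1 A17 mutant clone carrying protease mutations L10F, V32I, M46I, I47V, Q58E and I84V, generated by in vitro serial passage under LPV/RTV. EC50 was determined in MT-4 cells. Wild-type reference strain was HIV-1 pNL4-3.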

Rattus norvegicus = assay: Toxicity in Gunn rat assessed as unconjugated-bilirubin level at 250 mg/kg coadministered with ritonavir measured on day 1; assay type: organism-based; design: dose 250 mg/kg; conditions: in vivo
Outline: (§2)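 Gunn rats (n = 8-10 per arm) dosed orally with compound in 5% ethanol/95% propylene glycol with p-toluenesulfonic acid, together with 50 mg/kg RTV. Plasma was sampled 4 h after the first and second doses. Drug was measured by HPLC and bilirubin […]. Change in bilirubin (mg/dL) reported as mean with SD.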

Serum = assay: Drug level in Gunn rat serum at 250 mg/kg coadministered with ritonavir measured on day 1; assay type: ADME, organism-based; design: dose 250 mg/kg; conditions: in vivo; outline: as §2
[4] = system: Human immunodeficiency virus 1; assay: Antiviral activity against wild-type HIV1 pNL4-3 infected in human MT4 cells after 5 days by MTT assay; assay type: functional, organism-based; conditions: Human immunodeficiency virus 1, MT4, 120 h
[5] = system: Human immunodeficiency virus 1; assay: Antiviral activity against wild-type HIV1 pNL4-3 infected in human MT4 cells after 5 days by MTT assay in presence of 50% human serum; assay type: functional, organism-based; conditions: Human immunodeficiency virus 1, MT4, 120 h
[6] = system: Human immunodeficiency virus 1; assay: Fold resistance, ratio of EC50 for HIV1 bearing protease gene with A17 mutation to EC50 for wild-type HIV1 pNL4-3; assay type: functional; outline: as §1
[7] = Half life in Sprague-Dawley rat at 5 mg/kg, iv; assay type: ADME, organism-based; design: dose 5 mg/kg, route intravenous; conditions: in vivo
Outline: (§3)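 Male Sprague-Dawley-derived rats (n = 3) dosed iv or by oral gavage with 5 mg/mL solutions in 5% dextrose containing 20% ethanol, 30% propylene glycol and methanesulfonic acid equivalents. Plasma was sampled at 10 time points over 8 h, extracted into ethyl acetate/hexane and analysed by reversed-phase HPLC with internal standard. AUC in µg·h/mL.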

[8] = Clearance in Sprague-Dawley rat at 5 mg/kg, iv; assay type: ADME, organism-based; design: dose 5 mg/kg, route intravenous; conditions: in vivo; outline: as §3
[9] = Oral bioavailability in Sprague-Dawley rat at 5 mg/kg; assay type: ADME, organism-based; conditions: in vivo; outline: as §3
[10] = AUC in Sprague-Dawley rat at 5 mg/kg, po; assay type: ADME, organism-based; design: dose 5 mg/kg, route oral; conditions: plasma; outline: as §3
[11] = AUC in Sprague-Dawley rat at 5 mg/kg, po in presence of ritonavir; assay type: ADME, organism-based; design: dose 5 mg/kg, route oral; conditions: plasma; outline: as §3

Q: With `CC(C)CN(C[C@@H](O)[C@H](Cc1ccccc1)NC(=O)O[C@H]1CO[C@H]2OCC[C@H]21)S(=O)(=O)c1ccc(N)cc1` as the compound, how does the EC50 [1] read?
A: 587 nM

Q: And the EC50 [2]?
A: 515 nM

Q: What about the EC50 [3] of the same compound?
A: 338 nM

Q: Which Activity (Rattus norvegicus) does the source give for `COC(=O)N[C@H](C(=O)NN(Cc1ccccc1)C[C@H](O)[C@H](Cc1ccccc1)NC(=O)[C@@H](N1CCN(Cc2cccc(C)n2)C1=O)C(C)(C)C)C(C)(C)C` here?
A: 0.429 mg/dL

Q: What about the Drug uptake (Serum) of the same compound?
A: 13.28 µg/mL

Q: With `COC(=O)N[C@H](C(=O)N[C@@H](Cc1ccccc1)C[C@H](O)[C@H](Cc1ccccc1)NC(=O)[C@@H](N1CCN(Cc2cccc(C)n2)C1=O)C(C)(C)C)C(C)(C)C` as the compound, how does the Activity (Rattus norvegicus) read?
A: 0.195 mg/dL

Q: And the Drug uptake (Serum)?
A: 18.68 µg/mL

Q: What about the EC50 [4] of the same compound?
A: 13 nM

Q: And the EC50 [5]?
A: 179 nM

Q: What about the EC50 [3] of the same compound?
A: 88 nM

Q: And the “Ratio EC50” value [6]?
A: 7

Q: What does the source list for `COC(=O)N[C@H](C(=O)N[C@@H](Cc1ccc(-c2ccccn2)cc1)C[C@H](O)[C@H](Cc1ccccc1)NC(=O)[C@@H](N1CCN(Cc2ccccc2N)C1=O)C(C)(C)C)C(C)(C)C`?
A: EC50 [4]: 4 nM; EC50 [5]: 20 nM; EC50 [3]: 21 nM; Ratio EC50 [6]: 5; half-life [7]: 1.2 h; clearance [8]: 33.2 mL/min/kg; bioavailability [9]: 2.9%; AUC [10]: 80 ng·h/mL; AUC [11]: 1250 ng·h/mL

Q: What does the source list for `COC(=O)N[C@H](C(=O)N[C@@H](Cc1ccc(-c2ccccn2)cc1)C[C@H](O)[C@H](Cc1ccccc1)NC(=O)[C@@H](N1CCN(Cc2cccc(C)c2)C1=O)C(C)(C)C)C(C)(C)C`?
A: EC50 [4]: 5 nM; EC50 [5]: 25 nM; EC50 [3]: 41 nM; Ratio EC50 [6]: 8; half-life [7]: 1.4 h; clearance [8]: 29.3 mL/min/kg; bioavailability [9]: 0.8%; AUC [10]: 20 ng·h/mL; AUC [11]: 2700 ng·h/mL

From ChEMBL document CHEMBL1153436, “2-Pyridyl P1'-substituted symmetry-based human immunodeficiency virus protease inhibitors (A-792611 and A-790742) with potential for convenient dosing and reduced side effects” (J Med Chem, 2009)
